# Reference: ChEMBL document CHEMBL1152612, “Ursolic acid derivatives induce cell cycle arrest and apoptosis in NTUB1 cells associated with reactive oxygen species” (Bioorg Med Chem, 2009)
# The source made the active and inactive calls. The calls are words filed in the database; no cut-off is given here.
# Tests used:
# NTUB1 [1] = assay: Increase in intracellular reactive oxygen species level in human NTUB1 cells at 20 uM after 24 hrs in presence of 1 mM N-acetyl-cysteine by DCFH-DA staining; format: functional, cell-based
# Method in brief: (§1)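 NTUB1 cells treated for 24 or 48 h, with or without 1 mM N-acetylcysteine. DCFH-DA (10 µM) added 30 min before harvest; cells then trypsinized, PBS-washed, and DCF green fluorescence read at once by flow cytometry through a 525 nm band-pass filter. Three independent experiments.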
# NTUB1 [2] = assay: Increase in intracellular reactive oxygen species level in human NTUB1 cells at 20 uM after 48 hrs by DCFH-DA staining; format: functional, cell-based; method in brief: as §1
# NTUB1 [3] = assay: Increase in intracellular reactive oxygen species level in human NTUB1 cells at 50 uM after 24 hrs in presence of 1 mM N-acetyl-cysteine by DCFH-DA staining; format: functional, cell-based; method in brief: as §1
# [4] = Cell cycle arrest in human NTUB1 cells assessed as accumulation at G2/M phase at 20 uM after 48 hrs using propidium iodide staining by flow cytometry; format: functional, cell-based
# Method in brief: (§2)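 NTUB1 cells plated at 8 × 10⁵ per 10 cm dish and exposed to compound for 24 or 48 h; untreated controls got medium alone. Cells trypsinized, PBS-washed and fixed overnight in ice-cold MeOH at −20 °C, then stained with 50 µg/mL propidium iodide plus RNase A. DNA content was read by flow cytometry, with apoptosis taken as sub-G1 accumulation. Three independent experiments.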
# [5] = Cell cycle arrest in human NTUB1 cells assessed as accumulation at G2/M phase at 20 uM after 24 hrs using propidium iodide staining by flow cytometry; format: functional, cell-based; method in brief: as §2
# [6] = Cell cycle arrest in human NTUB1 cells assessed as accumulation at S phase at 50 uM after 48 hrs using propidium iodide staining by flow cytometry; format: functional, cell-based; method in brief: as §2
# [7] = Cell cycle arrest in human NTUB1 cells assessed as accumulation at G2/M phase at 50 uM after 24 hrs using propidium iodide staining by flow cytometry; format: functional, cell-based; method in brief: as §2
# A549 = assay: Cytotoxicity against human A549 cells at 50 uM after 72 hrs by MTT assay; format: functional, cell-based
# Method in brief: (§3)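 Cells grown in RPMI 1640 with 10% FBS, penicillin/streptomycin and 2 mM L-glutamine at 37 °C under 5% CO₂. Seeded 1800 cells/well, left overnight, then given graded compound concentrations for 72 h; compounds diluted from DMSO, 0.1% DMSO in medium and in controls. MTT 2 mg/mL in PBS for 3 h, formazan dissolved in DMSO, absorbance 540 nm. Viability given as % of control; IC50 by median-effect analysis, mean ± SD.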
# PC-3 = assay: Cytotoxicity against human PC3 cells at 50 uM after 72 hrs by MTT assay; format: functional, cell-based; method in brief: as §3
# [8] = Cell cycle arrest in human NTUB1 cells assessed as accumulation at S phase at 20 uM after 48 hrs using propidium iodide staining by flow cytometry; format: functional, cell-based; method in brief: as §2
# NTUB1 [9] = assay: Increase in intracellular reactive oxygen species level in human NTUB1 cells at 50 uM after 48 hrs by DCFH-DA staining; format: functional, cell-based; method in brief: as §1
# [10] = Cell cycle arrest in human NTUB1 cells assessed as accumulation at S phase at 20 uM after 24 hrs using propidium iodide staining by flow cytometry; format: functional, cell-based; method in brief: as §2
# NTUB1 [11] = assay: Increase in intracellular reactive oxygen species level in human NTUB1 cells at 50 uM after 24 hrs by DCFH-DA staining; format: functional, cell-based; method in brief: as §1
# [12] = Cytotoxicity against human NTUB1 cells after 72 hrs by MTT assay; format: functional, cell-based; settings: NTUB1, 72 h; method in brief: as §3
# [13] = Cell cycle arrest in human NTUB1 cells assessed as accumulation at G1 phase at 20 uM after 48 hrs using propidium iodide staining by flow cytometry; format: functional, cell-based; method in brief: as §2
# Tubulin (Homo sapiens) = Tubulin (Homo sapiens) (UniProt P68371+Q9H4B7+P0DPH7+P68366+Q13509+Q71U36+P04350+Q3ZCM7+P07437+P68363+Q9BQE3+Q6PEY2+Q13885+Q9BVA1+Q9BUF5); assay: Inhibition of tubulin polymerization in human NTUB1 cells assessed as blockade of microtubule assembly at 50 uM by indirect immunofluorescence staining; format: cell-based
# Method in brief: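 NTUB1 cells on coverslips were treated for 24 h, then fixed in 2% formaldehyde/PBS for 20 min and in cold methanol (−20 °C) for 3 min. Stained with anti-α-tubulin monoclonal antibody for 3 h at room temperature, then rhodamine-conjugated secondary antibody for 1 h in the dark. Mounted in 80% glycerol/PBS and examined by fluorescence microscopy.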
# [14] = Cell cycle arrest in human NTUB1 cells assessed as accumulation at G2/M phase at 50 uM after 48 hrs using propidium iodide staining by flow cytometry; format: functional, cell-based; method in brief: as §2
# [15] = Induction of apoptosis in human NTUB1 cells assessed as accumulation at subG1 phase at 50 uM after 48 hrs using propidium iodide staining by flow cytometry; format: functional; method in brief: as §2
# [16] = Cell cycle arrest in human NTUB1 cells assessed as accumulation at G1 phase at 20 uM after 24 hrs using propidium iodide staining by flow cytometry; format: functional, cell-based; method in brief: as §2
# [17] = Induction of apoptosis in human NTUB1 cells assessed as accumulation at subG1 phase at 20 uM after 48 hrs using propidium iodide staining by flow cytometry; format: functional; method in brief: as §2
# NTUB1 [18] = assay: Increase in intracellular reactive oxygen species level in human NTUB1 cells at 50 uM after 48 hrs in presence of 1 mM N-acetyl-cysteine by DCFH-DA staining; format: functional, cell-based; method in brief: as §1
# [19] = Cell cycle arrest in human NTUB1 cells assessed as accumulation at G1 phase at 50 uM after 24 hrs using propidium iodide staining by flow cytometry; format: functional, cell-based; method in brief: as §2
# [20] = Induction of apoptosis in human NTUB1 cells assessed as accumulation at subG1 phase at 20 uM after 24 hrs using propidium iodide staining by flow cytometry; format: functional; method in brief: as §2
# [21] = Cell cycle arrest in human NTUB1 cells assessed as accumulation at G1 phase at 50 uM after 48 hrs using propidium iodide staining by flow cytometry; format: functional, cell-based; method in brief: as §2
# NTUB1 [22] = assay: Increase in intracellular reactive oxygen species level in human NTUB1 cells at 20 uM after 48 hrs in presence of 1 mM N-acetyl-cysteine by DCFH-DA staining; format: functional, cell-based; method in brief: as §1
# [23] = Cell cycle arrest in human NTUB1 cells assessed as accumulation at S phase at 50 uM after 24 hrs using propidium iodide staining by flow cytometry; format: functional, cell-based; method in brief: as §2
# [24] = Induction of apoptosis in human NTUB1 cells assessed as accumulation at subG1 phase at 50 uM after 24 hrs using propidium iodide staining by flow cytometry; format: functional; method in brief: as §2
# NTUB1 [25] = assay: Increase in intracellular reactive oxygen species level in human NTUB1 cells at 20 uM after 24 hrs by DCFH-DA staining; format: functional, cell-based; method in brief: as §1
compound,measurement,setting,value
C=C(C)[C@@H]1CC[C@]2(C)[C@H](CC=C3[C@@H]4[C@@H](C)[C@H](C)CC[C@]4(C(=O)O)CC[C@]32C)[C@@]1(C)CCC(=O)O,Activity,NTUB1 [1],inactive
same,Activity,NTUB1 [2],Active
same,Activity,NTUB1 [3],inactive
same,Activity,[4],16.6%
same,Activity,[5],10.9%
same,Activity,[6],3.05%
same,Activity,[7],13.1%
same,Activity,A549,Active
same,Activity,PC-3,Active
same,Activity,[8],20.6%
same,Activity,NTUB1 [9],Active
same,Activity,[10],23.7%
same,Activity,NTUB1 [11],Active
same,IC50,[12],25.5 µM
same,Activity,[13],52.2%
same,Activity,Tubulin (Homo sapiens),Active
same,Activity,[14],11.1%
same,Activity,[15],14%
same,Activity,[16],41.3%
same,Activity,[17],5.12%
same,Activity,NTUB1 [18],Active
same,Activity,[19],52.2%
same,Activity,[20],21.68%
same,Activity,[21],66.4%
same,Activity,NTUB1 [22],Active
same,Activity,[23],6.9%
same,Activity,[24],25.75%
same,Activity,NTUB1 [25],Active
